In ChEMBL document CHEMBL1629654, “Breakthrough Aspergillus fumigatus and Candida albicans double infection during caspofungin treatment: laboratory characteristics and implication for susceptibility testing” (2009):
Converted amounts (≈) assume the structure as drawn. The source made the active and inactive calls. The calls are words filed in the database; no cut-off is given here. *1 amine or outer side, *2 acyl side, *3 side chain or, on linkers, in order; H or OH if unused. Where a SMILES comes first, the peptide text is derived from it. Bridges are numbered along the chain shown (N, C = ends). [ ]: non-standard residue; d: D form. The star is where a group is joined. pTerphenylCO(4''-OnC5H11) = CCCCCOc1ccc(-c2ccc(-c3ccc(C(=O)*)cc3)cc2)cc1; Orn(4R-OH,5R-OH) = O=C([C@H](C[C@@H](O)[C@@H](O)N[*:3])N[*:1])[*:2]; hTyr(3S-OH,4S-OH) = N[C@H](C(=O)O)[C@H](O)[C@@H](O)c1ccc(O)cc1; Pro(3S-OH,4S-Me) = C[C@H]1CN[C@H](C(=O)O)[C@H]1O; Hyp = O=C(O)[C@@H]1C[C@@H](O)CN1

What was measured:
[1] = test system: Candida albicans; experiment: Antimicrobial activity against Candida albicans isolate R after 48 hrs by microdilution method; assay type: functional
In short: (§1)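 Broth microdilution in microtiter plates, read spectrophotometrically at 490 nm. MIC taken as the lowest drug dilution giving 50% growth inhibition. C. krusei […] run as control in each run. Read at 24 h and 48 h; trailing growth noted at 48 h.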

[2] = test system: Candida albicans; experiment: Antimicrobial activity against Candida albicans isolate S at 1 ug/ml grown on Muller-Hinton agar medium after 48 hrs by disk diffusion method; assay type: functional
In short: (§2)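 Disk diffusion on 90-mm RPMI 1640 with 2% glucose agar or on Mueller-Hinton agar. Plates were swabbed in three directions with a yeast suspension of 1–5 × 10^6 cells/ml. Paper disks (6 mm) held 1, 5 or 25 µg drug. Zone diameters were read at 24 and 48 h; values are means of two experiments.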

[3] = test system: Candida albicans; experiment: Antimicrobial activity against Candida albicans isolate S at 5 ug/ml grown on RPMI 1640 medium after 24 hrs by disk diffusion method; assay type: functional; in short: as §2
[4] = test system: Candida albicans; experiment: Antimicrobial activity against Candida albicans isolate C after 48 hrs by microdilution method; assay type: functional; in short: as §1
[5] = test system: Candida albicans; experiment: Antimicrobial activity against Candida albicans isolate R at 5 ug/ml grown on RPMI 1640 medium after 48 hrs by disk diffusion method; assay type: functional; in short: as §2
[6] = test system: Candida albicans; experiment: Antimicrobial activity against Candida albicans isolate R at 25 ug/ml grown on RPMI 1640 medium after 48 hrs by disk diffusion method; assay type: functional; in short: as §2
[7] = test system: Candida albicans; experiment: Antimicrobial activity against Candida albicans isolate C at 0.003 ug/ml after 48 hrs by agar dilution method; assay type: functional, organism-based
In short: (§3)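 Sabouraud agar wells contained caspofungin 0, 0.5, 1 or 2 µg/ml, or anidulafungin 0, 0.003, 0.125 or 0.5 µg/ml. Isolates were subcultured 2 days on CHROMagar. Suspensions of 1–5 × 10^6 CFU/ml in sterile water were diluted 1,500-fold, and 5 µl (about 3–15 cells) was spread per well. Growth was scored.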

[8] = test system: Candida albicans; experiment: Antimicrobial activity against Candida albicans isolate R at 5 ug/ml grown on Muller-Hinton agar medium after 48 hrs by disk diffusion method; assay type: functional; in short: as §2
[9] = test system: Candida albicans; experiment: Antimicrobial activity against Candida albicans isolate S at 5 ug/ml grown on RPMI 1640 medium after 48 hrs by disk diffusion method; assay type: functional; in short: as §2
[10] = test system: Candida albicans; experiment: Antimicrobial activity against Candida albicans isolate R at 25 ug/ml grown on Muller-Hinton agar medium after 24 hrs by disk diffusion method; assay type: functional; in short: as §2
[11] = test system: Candida albicans; experiment: Antimicrobial activity against Candida albicans isolate R at 5 ug/ml grown on RPMI 1640 medium after 24 hrs by disk diffusion method; assay type: functional; in short: as §2
[12] = test system: Candida albicans; experiment: Antimicrobial activity against Candida albicans isolate R at 25 ug/ml grown on RPMI 1640 medium after 24 hrs by disk diffusion method; assay type: functional; in short: as §2
[13] = test system: Candida albicans; experiment: Antimicrobial activity against Candida albicans isolate S at 25 ug/ml grown on RPMI 1640 medium after 24 hrs by disk diffusion method; assay type: functional; in short: as §2
[14] = test system: Candida albicans; experiment: Antimicrobial activity against Candida albicans isolate R at 1 ug/ml grown on RPMI 1640 medium after 24 hrs by disk diffusion method; assay type: functional; in short: as §2
[15] = test system: Candida albicans; experiment: Antimicrobial activity against Candida albicans isolate S at 1 ug/ml grown on RPMI 1640 medium after 48 hrs by disk diffusion method; assay type: functional; in short: as §2
[16] = test system: Candida albicans; experiment: Antimicrobial activity against Candida albicans isolate S at 1 ug/ml grown on RPMI 1640 medium after 24 hrs by disk diffusion method; assay type: functional; in short: as §2
[17] = test system: Candida albicans; experiment: Antimicrobial activity against Candida albicans isolate R at 5 ug/ml grown on Muller-Hinton agar medium after 24 hrs by disk diffusion method; assay type: functional; in short: as §2
[18] = test system: Candida albicans; experiment: Antimicrobial activity against Candida albicans isolate R after 24 hrs by microdilution method; assay type: functional; in short: as §1
[19] = test system: Candida albicans; experiment: Antimicrobial activity against Candida albicans isolate R at 1 ug/ml grown on Muller-Hinton agar medium after 24 hrs by disk diffusion method; assay type: functional; in short: as §2
[20] = test system: Candida albicans; experiment: Antimicrobial activity against Candida albicans isolate C at 0.5 ug/ml after 48 hrs by agar dilution method; assay type: functional, organism-based; in short: as §3
[21] = test system: Candida albicans; experiment: Antimicrobial activity against Candida albicans isolate S infected in NMRI mouse assessed as decrease in kidney bacterial burden at 12 mg/kg, ip measured on day 4; assay type: functional, organism-based; parameters: dose 12 mg/kg
[22] = test system: Candida albicans; experiment: Antimicrobial activity against Candida albicans isolate C after 48 hrs by EUCAST microdilution method; assay type: functional
In short: (§4)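 EUCAST broth microdilution, plates read spectrophotometrically at 490 nm. MIC is the lowest dilution giving 50% growth inhibition. C. krusei […] control included in each run.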

[23] = test system: Candida albicans; experiment: Antimicrobial activity against Candida albicans isolate R after 48 hrs by EUCAST microdilution method; assay type: functional; in short: as §4
[24] = test system: Candida albicans; experiment: Antimicrobial activity against Candida albicans isolate S at 25 ug/ml grown on Muller-Hinton agar medium after 24 hrs by disk diffusion method; assay type: functional; in short: as §2
[25] = test system: Candida albicans; experiment: Antimicrobial activity against Candida albicans isolate R at 0.003 ug/ml after 48 hrs by agar dilution method; assay type: functional, organism-based; in short: as §3
[26] = test system: Candida albicans; experiment: Antimicrobial activity against Candida albicans isolate C after 24 hrs by microdilution method; assay type: functional; in short: as §1
[27] = test system: Candida albicans; experiment: Antimicrobial activity against Candida albicans isolate S at 25 ug/ml grown on Muller-Hinton agar medium after 48 hrs by disk diffusion method; assay type: functional; in short: as §2
[28] = test system: Candida albicans; experiment: Antimicrobial activity against Candida albicans isolate C after 48 hrs by Etest; assay type: functional
In short: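 Etest on RPMI 1640 agar with 2% glucose, run per the manufacturer's instructions. Index and control clinical blood isolates were tested in parallel.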

[29] = test system: Candida albicans; experiment: Antimicrobial activity against Candida albicans isolate R at 1 ug/ml grown on Muller-Hinton agar medium after 48 hrs by disk diffusion method; assay type: functional; in short: as §2
[30] = test system: Candida albicans; experiment: Antimicrobial activity against Candida albicans isolate S at 5 ug/ml grown on Muller-Hinton agar medium after 24 hrs by disk diffusion method; assay type: functional; in short: as §2
[31] = test system: Candida albicans; experiment: Antimicrobial activity against Candida albicans isolate S at 1 ug/ml grown on Muller-Hinton agar medium after 24 hrs by disk diffusion method; assay type: functional; in short: as §2
[32] = test system: Candida albicans; experiment: Antimicrobial activity against Candida albicans isolate R at 0.5 ug/ml after 48 hrs by agar dilution method; assay type: functional, organism-based; in short: as §3
[33] = test system: Candida albicans; experiment: Antimicrobial activity against Candida albicans isolate S at 5 ug/ml grown on Muller-Hinton agar medium after 48 hrs by disk diffusion method; assay type: functional; in short: as §2
[34] = test system: Candida albicans; experiment: Antimicrobial activity against Candida albicans isolate R at 25 ug/ml grown on Muller-Hinton agar medium after 48 hrs by disk diffusion method; assay type: functional; in short: as §2
[35] = test system: Candida albicans; experiment: Antimicrobial activity against Candida albicans isolate R at 1 ug/ml grown on RPMI 1640 medium after 48 hrs by disk diffusion method; assay type: functional; in short: as §2
[36] = test system: Candida albicans; experiment: Antimicrobial activity against Candida albicans isolate R infected in NMRI mouse assessed as decrease in kidney bacterial burden at 12 mg/kg, ip measured on day 4; assay type: functional, organism-based; parameters: dose 12 mg/kg
In short: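 NMRI mice (26–30 g), seven per group, were inoculated iv on day 0 with C. albicans (1 × 10^5 CFU). They received ip treatment on days 1–3 with anidulafungin 12 mg/kg or fluconazole 50 mg/kg; controls received saline. On day 4, kidneys were homogenised in saline and CFU counted by spot plating of 10-fold dilutions. Results are log10 CFU/ml; detection limit 50 CFU/ml; Mann-Whitney test.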

[37] = test system: Candida albicans; experiment: Antimicrobial activity against Candida albicans isolate R after 48 hrs by Etest; assay type: functional
In short: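 Etest on RPMI 1640 agar with 2% glucose, performed according to the manufacturer's recommendations.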

[38] = test system: Candida albicans; experiment: Antimicrobial activity against Candida albicans isolate S at 25 ug/ml grown on RPMI 1640 medium after 48 hrs by disk diffusion method; assay type: functional; in short: as §2

CCCCCOc1ccc(-c2ccc(-c3ccc(C(=O)N[C@H]4C[C@@H](O)[C@@H](O)NC(=O)[C@@H]5[C@@H](O)[C@@H](C)CN5C(=O)[C@H]([C@@H](C)O)NC(=O)[C@H]([C@H](O)[C@@H](O)c5ccc(O)cc5)NC(=O)[C@@H]5C[C@@H](O)CN5C(=O)[C@H]([C@@H](C)O)NC4=O)cc3)cc2)cc1 [ANIDULAFUNGIN] ({pTerphenylCO(4''-OnC5H11)}-[Orn(4R-OH,5R-OH)]T[Hyp][hTyr(3S-OH,4S-OH)]T[Pro(3S-OH,4S-Me)]; lactam 1-C)
MIC [1]: 0.25 µg/mL (≈ 0.219 µM) | inhibition zone (IZ) [2]: 13.9 mm | inhibition zone (IZ) [3]: 15.9 mm | MIC [4]: ≤ 0.015 µg/mL | inhibition zone (IZ) [5]: 8.8 mm | inhibition zone (IZ) [6]: 7.1 mm | growth inhibition (GI) [7]: inactive | inhibition zone (IZ) [8]: 9.9 mm | inhibition zone (IZ) [9]: 15.7 mm | inhibition zone (IZ) [10]: 6.8 mm | inhibition zone (IZ) [11]: 9.5 mm | inhibition zone (IZ) [12]: 7.7 mm | inhibition zone (IZ) [13]: 14.9 mm | inhibition zone (IZ) [14]: 8.5 mm | inhibition zone (IZ) [15]: 13.2 mm | inhibition zone (IZ) [16]: 13.7 mm | inhibition zone (IZ) [17]: 9.4 mm | MIC [18]: 0.5 µg/mL (≈ 0.438 µM) | inhibition zone (IZ) [19]: 6.7 mm | growth inhibition (GI) [20]: Active | Activity [21]: Active | MIC [22]: ≤ 0.03 µg/mL | MIC [23]: 0.06 µg/mL (≈ 0.0526 µM) | inhibition zone (IZ) [24]: 12.8 mm | growth inhibition (GI) [25]: inactive | MIC [26]: 0.015 µg/mL (≈ 0.0132 µM) | inhibition zone (IZ) [27]: 13.1 mm | MIC [28]: ≤ 0.002 µg/mL | inhibition zone (IZ) [29]: 6.8 mm | inhibition zone (IZ) [30]: 14.2 mm | inhibition zone (IZ) [31]: 13.2 mm | growth inhibition (GI) [32]: inactive | inhibition zone (IZ) [33]: 14.6 mm | inhibition zone (IZ) [34]: 7 mm | inhibition zone (IZ) [35]: 7.8 mm | Activity [36]: inactive | MIC [37]: 0.5 µg/mL (≈ 0.438 µM) | inhibition zone (IZ) [38]: 13.8 mm

CC[C@@H]([C@H](C)O)n1ncn(-c2ccc(N3CCN(c4ccc(OC[C@@H]5CO[C@@](Cn6cncn6)(c6ccc(F)cc6F)C5)cc4)CC3)cc2)c1=O [POSACONAZOLE]
MIC [1]: ≤ 0.03 µg/mL | MIC [4]: ≤ 0.03 µg/mL | MIC [18]: ≤ 0.03 µg/mL | MIC [22]: ≤ 0.03 µg/mL | MIC [23]: ≤ 0.03 µg/mL | MIC [26]: ≤ 0.03 µg/mL

C[C@@H](c1ncncc1F)[C@](O)(Cn1cncn1)c1ccc(F)cc1F [VORICONAZOLE]
MIC [1]: ≤ 0.03 µg/mL | MIC [4]: ≤ 0.03 µg/mL | MIC [18]: ≤ 0.03 µg/mL | MIC [22]: ≤ 0.125 µg/mL | MIC [23]: ≤ 0.03 µg/mL | MIC [26]: ≤ 0.03 µg/mL
